A value given as a limit tells only on which side of the number the result lay.

The species entered for test [1] is Homo sapiens. The test is described as follows: Inhibition of aggregation of human gel-filtered platelets was measured by light transmittance method. Type of test: functional. An outline of the steps: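 Human gel-filtered platelets, 2 × 10⁸/mL, with 0.1 mg/mL human fibrinogen and 1 mM CaCl₂ at 37 °C. Aggregation was started with 10 μM ADP added last and followed by light transmittance. IC50 is the concentration halving the aggregation rate vs the uninhibited control, from at least two determinations.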

The target in test [2] is T1, Integrin alpha-IIb/beta-3 (Homo sapiens, UniProt P05106+P08514). The test is described as follows: Displacement of L-736,622 from purified resting Fibrinogen Receptor. Type of test: protein-complex assay. In outline:
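Human platelet GPIIb/IIIa, unactivated form from Sephacryl S-300HR (typically 600 nM), in Triton X-100 buffer pH 7.4 with Ca²⁺/Mg²⁺. Used 1 μM fluorescent ligand L-736,622 at room temperature, read by fluorescence displacement. KD was calculated using 3.7 nM as the probe KD.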
Target sequence in this assay (P05106 27-788 limits assumed): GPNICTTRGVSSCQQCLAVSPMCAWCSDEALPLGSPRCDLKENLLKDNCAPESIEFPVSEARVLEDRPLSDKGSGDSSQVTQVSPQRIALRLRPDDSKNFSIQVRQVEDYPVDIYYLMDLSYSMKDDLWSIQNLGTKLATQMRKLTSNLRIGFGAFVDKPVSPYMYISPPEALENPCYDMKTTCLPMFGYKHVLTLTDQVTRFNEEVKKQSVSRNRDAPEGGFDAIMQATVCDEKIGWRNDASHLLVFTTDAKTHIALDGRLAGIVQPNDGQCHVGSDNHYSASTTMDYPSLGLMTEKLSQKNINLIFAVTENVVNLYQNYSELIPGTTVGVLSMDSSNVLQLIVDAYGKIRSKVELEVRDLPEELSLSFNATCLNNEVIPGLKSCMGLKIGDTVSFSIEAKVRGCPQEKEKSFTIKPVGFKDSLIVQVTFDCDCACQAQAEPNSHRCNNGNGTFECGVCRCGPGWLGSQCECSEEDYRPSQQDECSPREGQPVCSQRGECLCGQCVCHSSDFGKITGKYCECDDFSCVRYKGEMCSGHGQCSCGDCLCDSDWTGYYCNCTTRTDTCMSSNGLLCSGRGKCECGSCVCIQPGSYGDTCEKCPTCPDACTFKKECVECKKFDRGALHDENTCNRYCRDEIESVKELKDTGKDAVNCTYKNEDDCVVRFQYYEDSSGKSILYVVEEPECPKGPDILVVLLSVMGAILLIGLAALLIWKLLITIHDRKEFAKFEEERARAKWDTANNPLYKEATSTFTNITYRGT
Target sequence in this assay (P08514 32-887 limits assumed): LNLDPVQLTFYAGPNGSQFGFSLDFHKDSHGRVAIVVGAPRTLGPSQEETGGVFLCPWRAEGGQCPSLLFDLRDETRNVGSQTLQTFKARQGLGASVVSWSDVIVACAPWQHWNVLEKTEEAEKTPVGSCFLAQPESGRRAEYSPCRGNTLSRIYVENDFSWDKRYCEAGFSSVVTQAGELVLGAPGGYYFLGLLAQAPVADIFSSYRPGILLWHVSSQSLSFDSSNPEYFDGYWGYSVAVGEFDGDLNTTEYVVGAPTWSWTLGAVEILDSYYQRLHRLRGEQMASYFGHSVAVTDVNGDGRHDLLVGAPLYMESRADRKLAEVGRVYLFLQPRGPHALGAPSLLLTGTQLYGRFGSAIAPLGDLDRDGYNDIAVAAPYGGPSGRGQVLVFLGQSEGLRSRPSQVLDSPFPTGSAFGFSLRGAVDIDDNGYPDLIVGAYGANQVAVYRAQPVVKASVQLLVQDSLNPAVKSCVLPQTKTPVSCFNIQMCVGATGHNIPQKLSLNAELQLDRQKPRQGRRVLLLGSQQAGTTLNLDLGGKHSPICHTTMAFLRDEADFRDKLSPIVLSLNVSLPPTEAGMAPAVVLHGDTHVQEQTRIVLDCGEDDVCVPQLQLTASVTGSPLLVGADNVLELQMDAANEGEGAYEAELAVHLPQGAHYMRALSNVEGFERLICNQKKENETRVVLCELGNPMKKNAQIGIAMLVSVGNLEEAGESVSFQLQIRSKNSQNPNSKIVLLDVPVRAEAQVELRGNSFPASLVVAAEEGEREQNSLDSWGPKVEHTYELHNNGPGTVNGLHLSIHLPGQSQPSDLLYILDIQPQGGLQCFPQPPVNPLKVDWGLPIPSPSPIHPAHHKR
Target sequence in this assay (P08514 891-1039 limits assumed): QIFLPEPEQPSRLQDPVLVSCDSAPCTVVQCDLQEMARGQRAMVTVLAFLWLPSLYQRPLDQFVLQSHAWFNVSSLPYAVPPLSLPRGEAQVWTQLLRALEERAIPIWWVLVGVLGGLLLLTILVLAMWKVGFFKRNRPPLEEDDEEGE

The target of test [3] is T1, Integrin alpha-IIb/beta-3. In words: Displacement of [125I]L-692884 from purified Fibrinogen Receptor activated by coating onto yttrium silicate. Type of test: protein-complex assay. In outline: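 Purified human GPIIb/IIIa activated by coating on yttrium silicate SPA beads (~0.3 nM) with ~0.3 nM [125I]L-692,884 in 20 mM HEPES, 0.15 M NaCl, pH 7.5, at room temperature. Competitor was tested over a wide concentration range. After equilibration, bound CPM was fitted by nonlinear least squares with a Hill slope to give ED50.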
For orientation: Loss of bound radioactivity is the signal in a displacement assay; it reports binding, not function.

In test [4] the test system is Homo sapiens. The test is described as follows: Inhibition of ADP induced platelet aggregation 75 minutes after administration of 10 ug/kg by gastric lavage. Type of test: functional. Particulars: 1.25 h. In outline:
(§1)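 Conscious mongrel dogs dosed by gastric lavage with aqueous solution (5 mL, sterile water vehicle); citrated blood at baseline and 20–480 min. PRP (2 × 10⁸ platelets/mL, 37 °C, stirred) aggregated with 10 μM ADP + 1 μM epinephrine; light transmittance; percent inhibition vs pretreatment response. n = 4 or 8.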

For test [5], the target named is T1, Integrin alpha-IIb/beta-3. The test is described as follows: Inhibition of human umbilical vein endothelial cells (HUVEC) attachment to fibrinogen (FG). Type of test: functional, cell-based.
Target sequence in this assay (P05106 27-788 limits assumed): as the sequence (P05106 27-788 limits assumed) above
Target sequence in this assay (P08514 32-887 limits assumed): as the sequence (P08514 32-887 limits assumed) above
Target sequence in this assay (P08514 891-1039 limits assumed): as the sequence (P08514 891-1039 limits assumed) above
The test system of test [6] is Homo sapiens. In words: Inhibition of ADP induced platelet aggregation after administration of 10 ug/kg by gastric lavage. Type of test: functional. An outline of the steps:
as §1

The test system of test [7] is Canis familiaris. The test is described as follows: Ex vivo inhibition of platelet aggregation at 24 hr after the oral administration of 100 mg/kg in dogs. Type of test: functional. Particulars: Canis lupus familiaris. In outline:
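Conscious dogs (n = 4) dosed orally with crystalline compound in gelatin capsules at 100 µg/kg. Ex vivo aggregation was read 24 h later in citrated PRP (2 × 10⁸ platelets/mL, 37 °C, light transmittance). It was expressed as percent inhibition vs the pretreatment baseline.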

Another test concerns the target Integrin alpha-5/beta-1 (Homo sapiens, UniProt P05556+P08648). The test is described as follows: Inhibition of human umbilical vein endothelial cells (HUVEC) attachment to fibronectin. Type of test: functional, cell-based.
The target of the next test is Integrin alpha-V/beta-3 (Homo sapiens, UniProt P05106+P06756). In words: Inhibition of human umbilical vein endothelial cells (HUVEC) attachment to vitronectin (VN). Type of test: functional, cell-based.
Test [8] concerns Canis familiaris. In words: Compound was tested for inhibition of extent of ADP-induced platelet aggregation between 1 and 15 min at 30 ug/Kg intravenous bolus in dogs. Type of test: functional. Particulars: Canis lupus familiaris.

Sequence of Integrin alpha-V/beta-3 (P05106 27-788 limits assumed): as the sequence (P05106 27-788 limits assumed) above
Sequence of Integrin alpha-V/beta-3 (P06756 31-889 limits assumed): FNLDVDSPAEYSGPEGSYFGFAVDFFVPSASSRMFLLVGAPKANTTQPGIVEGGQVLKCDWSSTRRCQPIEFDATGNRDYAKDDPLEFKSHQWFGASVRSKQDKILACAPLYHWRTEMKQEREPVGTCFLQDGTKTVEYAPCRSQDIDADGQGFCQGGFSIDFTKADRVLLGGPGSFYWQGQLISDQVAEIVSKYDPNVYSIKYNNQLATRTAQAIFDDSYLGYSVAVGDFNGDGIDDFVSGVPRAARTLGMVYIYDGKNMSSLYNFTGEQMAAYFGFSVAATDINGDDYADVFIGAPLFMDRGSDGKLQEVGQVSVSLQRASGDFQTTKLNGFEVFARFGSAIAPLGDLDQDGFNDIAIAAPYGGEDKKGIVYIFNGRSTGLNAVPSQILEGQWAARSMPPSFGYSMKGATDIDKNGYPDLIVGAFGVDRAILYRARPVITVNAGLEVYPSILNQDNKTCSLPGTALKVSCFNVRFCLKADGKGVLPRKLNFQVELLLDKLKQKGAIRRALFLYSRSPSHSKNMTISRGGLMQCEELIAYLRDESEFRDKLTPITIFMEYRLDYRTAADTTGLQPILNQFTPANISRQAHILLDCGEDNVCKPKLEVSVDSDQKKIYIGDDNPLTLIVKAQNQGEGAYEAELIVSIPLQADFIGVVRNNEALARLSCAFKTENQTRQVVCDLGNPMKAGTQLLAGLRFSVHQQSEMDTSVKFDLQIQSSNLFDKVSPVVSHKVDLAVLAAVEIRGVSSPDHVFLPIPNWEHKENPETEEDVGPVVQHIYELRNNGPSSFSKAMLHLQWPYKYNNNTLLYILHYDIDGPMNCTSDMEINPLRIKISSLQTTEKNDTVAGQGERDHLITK
Sequence of Integrin alpha-V/beta-3 (P06756 891-1048 limits assumed): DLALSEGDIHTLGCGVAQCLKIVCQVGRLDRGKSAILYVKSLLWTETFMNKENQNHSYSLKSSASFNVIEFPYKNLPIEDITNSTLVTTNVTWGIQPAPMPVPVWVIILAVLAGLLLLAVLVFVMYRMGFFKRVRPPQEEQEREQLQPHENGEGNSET
Sequence of Integrin alpha-5/beta-1 (P05556 21-798 limits assumed): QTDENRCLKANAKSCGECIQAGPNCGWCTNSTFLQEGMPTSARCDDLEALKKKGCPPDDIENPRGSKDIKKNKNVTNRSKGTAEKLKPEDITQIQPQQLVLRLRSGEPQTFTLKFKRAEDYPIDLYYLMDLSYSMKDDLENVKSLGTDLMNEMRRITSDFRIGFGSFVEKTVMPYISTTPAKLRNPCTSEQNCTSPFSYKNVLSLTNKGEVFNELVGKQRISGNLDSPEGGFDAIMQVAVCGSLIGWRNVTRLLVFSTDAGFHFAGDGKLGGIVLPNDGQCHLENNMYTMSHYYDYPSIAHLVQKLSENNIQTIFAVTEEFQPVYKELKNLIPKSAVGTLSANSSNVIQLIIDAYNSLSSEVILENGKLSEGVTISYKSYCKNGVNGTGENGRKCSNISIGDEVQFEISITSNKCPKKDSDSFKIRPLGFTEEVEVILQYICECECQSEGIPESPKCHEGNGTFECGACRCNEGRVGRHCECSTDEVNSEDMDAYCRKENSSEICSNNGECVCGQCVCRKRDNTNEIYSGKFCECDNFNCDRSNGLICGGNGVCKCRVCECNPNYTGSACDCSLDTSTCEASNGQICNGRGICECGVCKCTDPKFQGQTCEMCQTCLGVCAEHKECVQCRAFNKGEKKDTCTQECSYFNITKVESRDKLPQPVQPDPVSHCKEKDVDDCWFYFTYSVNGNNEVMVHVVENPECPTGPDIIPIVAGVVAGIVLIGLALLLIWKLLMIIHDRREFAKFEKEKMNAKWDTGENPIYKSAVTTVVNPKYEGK
Sequence of Integrin alpha-5/beta-1 (P08648 42-894 limits assumed): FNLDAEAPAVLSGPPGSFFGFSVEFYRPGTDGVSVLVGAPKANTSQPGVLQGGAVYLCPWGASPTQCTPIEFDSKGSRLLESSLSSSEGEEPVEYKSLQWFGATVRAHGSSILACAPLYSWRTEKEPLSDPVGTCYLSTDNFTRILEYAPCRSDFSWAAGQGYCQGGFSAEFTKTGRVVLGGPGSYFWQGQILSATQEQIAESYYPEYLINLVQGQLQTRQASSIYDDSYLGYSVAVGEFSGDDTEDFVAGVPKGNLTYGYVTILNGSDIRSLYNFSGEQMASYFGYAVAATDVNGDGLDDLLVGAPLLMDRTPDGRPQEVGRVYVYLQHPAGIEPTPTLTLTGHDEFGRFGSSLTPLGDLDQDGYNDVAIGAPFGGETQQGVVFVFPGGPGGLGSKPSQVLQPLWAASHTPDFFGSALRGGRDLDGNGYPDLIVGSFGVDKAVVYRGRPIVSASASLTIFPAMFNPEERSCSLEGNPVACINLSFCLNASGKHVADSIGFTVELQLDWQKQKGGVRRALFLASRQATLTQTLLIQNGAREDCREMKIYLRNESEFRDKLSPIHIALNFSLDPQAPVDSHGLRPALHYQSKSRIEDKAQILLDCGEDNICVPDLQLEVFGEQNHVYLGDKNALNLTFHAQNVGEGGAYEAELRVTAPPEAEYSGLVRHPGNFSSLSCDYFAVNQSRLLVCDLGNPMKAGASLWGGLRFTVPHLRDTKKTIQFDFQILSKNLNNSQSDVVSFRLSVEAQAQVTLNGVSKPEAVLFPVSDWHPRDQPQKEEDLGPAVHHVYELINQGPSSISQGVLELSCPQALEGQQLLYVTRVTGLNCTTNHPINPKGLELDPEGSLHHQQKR
Sequence of Integrin alpha-5/beta-1 (P08648 895-1049 limits assumed): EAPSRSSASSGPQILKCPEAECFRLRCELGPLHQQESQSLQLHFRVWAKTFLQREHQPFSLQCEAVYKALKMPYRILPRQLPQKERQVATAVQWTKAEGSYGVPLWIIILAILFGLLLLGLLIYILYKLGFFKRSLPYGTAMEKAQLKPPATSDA

For the molecule `CCCCS(=O)(=O)N[C@@H](CNC(=O)c1cc2n(n1)CCN(CCC1CCNCC1)C2=O)C(=O)O`, the midpoint of inhibition in the test filed under Homo sapiens [1], the IC50, lay at 9 nM. In addition, binding in [2] was put at a Kd of 1.8 nM. In addition, the ED50 in test [3] turned out to be 0.12 nM.

For the molecule `O=C(O)CCNC(=O)c1cc2n(n1)CCN(CCC1CCNCC1)C2=O`, in the test listed under Homo sapiens [1], inhibition was half-maximal at 250 nM (IC50). Moreover, in test [2], the Kd was 590 nM. The molecule also came in with an ED50 in [3] of 72 nM.

In the test on Homo sapiens [4], `CCCCS(=O)(=O)N[C@@H](CNC(=O)c1cc2n(n1)CCCN(CCC1CCNCC1)C2=O)C(=O)O` yielded an inhibition in vivo at 0.01 mg/kg of 76%. In test [2], this molecule gave a dissociation constant (Kd) of 1.4 nM. The molecule also came in with an ED50 in test [3] of 0.12 nM.

`Cc1ccc(S(=O)(=O)N[C@@H](CNC(=O)c2cc3n(n2)CCCN(CCC2CCNCC2)C3=O)C(=O)O)cc1`: the IC50 in test [5] was above 300 µM; in the test filed under Homo sapiens [1], 8 nM; at Integrin alpha-5/beta-1 it was above 300 µM; against Integrin alpha-V/beta-3 it was above 300 µM. The inhibition in vivo at 0.01 mg/kg with Homo sapiens [6] is above 65%. The same molecule showed a Kd in test [2] of 1.1 nM. Further, in the test on Canis familiaris [7], the inhibition in vivo at 100 mg/kg is above 85%. In test [3], this molecule yielded an ED50 of 0.08 nM.

In the test filed under Homo sapiens [1], `O=C(O)CCNC(=O)c1cc2n(n1)CCCN(CCC1CCNCC1)C2=O` displayed an IC50 of 470 nM. Besides, the Kd in test [2] is 680 nM. This molecule yielded an ED50 in test [3] of 46 nM.

In turn, `C[C@H](CC(=O)O)NC(=O)CN1CCC[C@@H](CCC2CCNCC2)C1=O` came in with an inhibition in vivo at 0.03 mg/kg in the test on Canis familiaris [8] above 90%. In [2], this molecule had a Kd of 600 nM. Moreover, the ED50 in test [3] came to 5 nM.

In general, IC50 refers to the concentration that inhibits the measured activity by half. Low values mean greater potency, high ones weaker potency. The Kd is the equilibrium constant for the complex coming apart. As a reminder, the inhibition in vivo is the drop in the measured response relative to a control, in per cent. Read a high inhibition in vivo as strong suppression.

The values above are taken from ChEMBL document CHEMBL1130054, “Non-peptide glycoprotein IIb/IIIa inhibitors. 17. Design and synthesis of orally active, long-acting non-peptide fibrinogen receptor antagonists” (J Med Chem, 1997).
